The target of assay [1] is T1, Dipeptidyl peptidase 4 (Homo sapiens, UniProt P27487). Put plainly: Inhibition of DPP-4 (unknown origin) assessed as half-life of endomorphin-1 after 30 min by RP-HPLC analysis (reference value: […] +/- 0.52 min).
Target sequence in this assay (P27487 whole entry, looked up): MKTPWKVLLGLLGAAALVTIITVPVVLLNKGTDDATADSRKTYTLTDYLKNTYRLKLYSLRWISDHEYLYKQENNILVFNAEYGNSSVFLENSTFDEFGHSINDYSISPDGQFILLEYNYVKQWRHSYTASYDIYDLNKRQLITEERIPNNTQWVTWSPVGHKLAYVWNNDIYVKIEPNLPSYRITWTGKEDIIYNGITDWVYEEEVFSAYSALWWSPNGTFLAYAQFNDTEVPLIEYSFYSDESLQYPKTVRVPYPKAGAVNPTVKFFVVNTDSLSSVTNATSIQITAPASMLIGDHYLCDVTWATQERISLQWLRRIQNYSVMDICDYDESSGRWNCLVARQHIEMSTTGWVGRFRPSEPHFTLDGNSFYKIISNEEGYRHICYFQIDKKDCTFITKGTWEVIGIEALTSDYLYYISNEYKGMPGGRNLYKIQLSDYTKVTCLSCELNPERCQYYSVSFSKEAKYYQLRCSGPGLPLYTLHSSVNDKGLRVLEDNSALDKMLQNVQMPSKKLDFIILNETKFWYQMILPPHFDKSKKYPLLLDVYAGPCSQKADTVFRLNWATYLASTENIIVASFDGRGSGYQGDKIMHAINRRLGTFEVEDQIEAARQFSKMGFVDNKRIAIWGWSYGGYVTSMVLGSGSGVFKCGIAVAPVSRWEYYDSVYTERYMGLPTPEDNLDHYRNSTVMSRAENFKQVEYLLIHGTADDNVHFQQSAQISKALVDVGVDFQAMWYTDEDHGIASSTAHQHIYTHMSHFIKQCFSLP
The target in assay [2] is T1, Dipeptidyl peptidase 4. Put plainly: Inhibition of DPP-4 (unknown origin) assessed as half-life of endomorphin-2 after 30 min by RP-HPLC analysis (reference value: […] +/- 0.64 min).
Target sequence in this assay (P27487 whole entry, looked up): as above
For assay [3], the target named is T1, Dipeptidyl peptidase 4. Put plainly: Inhibition of DPP-4 (unknown origin) assessed as inhibition of endomorphin-2 degradation after 30 min. Put shortly:
(§1)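 Purified commercial DPP IV (0.002 mg protein/ml) incubated with endomorphin and inhibitor, each from 1 mM solutions in 50 mM Tris–HCl pH 7.4, at 37°C for 0, 7.5, 15, 22.5 and 30 min. Stopped on ice with 1 M HCl, centrifuged. Rate constant k from linear regression of ln(A/A0) of peptide peak area versus time; t1/2 = ln2/k. Three independent experiments in duplicate.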

The target of assay [4] is T1, Dipeptidyl peptidase 4. The assay can be described thus: Inhibition of DPP-4 (unknown origin) assessed as inhibition of endomorphin-1 degradation after 30 min. The procedure, abridged:
as §1

In assay [5] the target is T2, Aminopeptidase N (Homo sapiens, UniProt P15144).
Assay [6] deals with T2, Aminopeptidase N. The assay can be described thus: Inhibition of APM (unknown origin) assessed as inhibition of endomorphin-1 degradation after 30 min.
Assay [7] addresses T2, Aminopeptidase N. The source holds these as a separate data set.
In assay [8] the target is T2, Aminopeptidase N. The assay can be described thus: Inhibition of APM (unknown origin) assessed as inhibition of endomorphin-2 degradation after 30 min.

pKi: −log10 of the molar value. Residues, ends and D or L forms follow the SMILES beside them.

What is called pKi is the Ki on a negative log10 scale, so that one unit is a factor of ten. For orientation: inhibition means the change of the read-out against control, counted positive when it falls.

T2 sequence (P15144 whole entry): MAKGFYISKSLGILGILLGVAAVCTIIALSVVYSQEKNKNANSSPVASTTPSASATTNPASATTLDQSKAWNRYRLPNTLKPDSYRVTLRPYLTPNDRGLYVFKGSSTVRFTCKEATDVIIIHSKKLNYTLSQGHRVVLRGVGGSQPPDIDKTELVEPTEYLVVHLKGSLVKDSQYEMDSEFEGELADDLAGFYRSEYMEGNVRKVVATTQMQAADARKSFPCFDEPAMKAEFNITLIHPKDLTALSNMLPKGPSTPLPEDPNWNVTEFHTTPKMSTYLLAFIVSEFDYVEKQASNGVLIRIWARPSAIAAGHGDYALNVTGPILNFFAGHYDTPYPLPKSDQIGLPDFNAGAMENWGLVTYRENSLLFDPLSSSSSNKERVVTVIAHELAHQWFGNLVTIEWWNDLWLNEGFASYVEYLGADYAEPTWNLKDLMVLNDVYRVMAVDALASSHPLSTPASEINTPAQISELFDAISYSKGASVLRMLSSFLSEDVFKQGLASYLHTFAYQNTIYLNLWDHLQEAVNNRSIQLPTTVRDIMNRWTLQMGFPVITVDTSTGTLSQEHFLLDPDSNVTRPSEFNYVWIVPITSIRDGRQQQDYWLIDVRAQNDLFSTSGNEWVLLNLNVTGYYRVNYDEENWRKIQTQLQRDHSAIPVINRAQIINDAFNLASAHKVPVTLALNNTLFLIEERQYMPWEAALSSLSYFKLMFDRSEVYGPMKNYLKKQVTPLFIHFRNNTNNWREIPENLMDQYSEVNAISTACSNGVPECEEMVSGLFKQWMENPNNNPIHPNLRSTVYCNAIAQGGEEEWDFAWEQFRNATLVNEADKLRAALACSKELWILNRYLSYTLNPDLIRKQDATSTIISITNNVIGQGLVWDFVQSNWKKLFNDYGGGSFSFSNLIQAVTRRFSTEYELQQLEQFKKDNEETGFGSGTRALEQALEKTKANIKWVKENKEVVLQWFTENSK

As for `CC[C@H](C)[C@H](N)C(=O)N1CCC[C@H]1C(=O)N[C@H](C(=O)O)[C@@H](C)CC`, the T1/2 on Dipeptidyl peptidase 4 [1] was 530 min; at Dipeptidyl peptidase 4 [2] it was 383 min.

On to `C[C@H](NC(=O)[C@@H]1CCCN1C(=O)[C@@H](N)Cc1ccc(O)cc1)C(N)=O` (H-Tyr-Pro-Ala-NH2), for which the pKi is 3.77 at Dipeptidyl peptidase 4 [3] and 3.38 on Dipeptidyl peptidase 4 [4]. Further, the inhibition at Dipeptidyl peptidase 4 [3] stood at 44.8%; on Dipeptidyl peptidase 4 [4] it was 26.7%. For the same compound, the T1/2 at Dipeptidyl peptidase 4 [1] came to 22.9 min; on Dipeptidyl peptidase 4 [2], 19.8 min.

As for `C[C@H](NC(=O)[C@@H]1CCCN1C(=O)[C@@H](N)Cc1ccc(O)cc1)C(=O)O` (H-Tyr-Pro-Ala-OH), the T1/2 was determined as 27.5 min on Dipeptidyl peptidase 4 [1] and 27.4 min at Dipeptidyl peptidase 4 [2].

In the case of `CCCCC[C@H](CC(=O)NO)C(=O)N[C@H](C(=O)N1CCC[C@H]1CO)C(C)C` [ACTINONIN], the T1/2 on Aminopeptidase N [5] worked out at 46.3 min; at Aminopeptidase N [7], 36.8 min. In addition, the pKi was 3.41 on Aminopeptidase N [6] and 3.52 on Aminopeptidase N [8].
